The results in this text go back to ChEMBL document CHEMBL4017470, “One drug for two targets: Biological evaluation of antiretroviral agents endowed with antiproliferative activity” (Bioorg Med Chem Lett, 2017).

Data set [1] is described as follows: Metabolic stability in human liver microsomes at 50 uM measured after 60 mins in presence of NADPH generating system by LC-UV-MS method. The data set is classed as ADME, microsome. To be noted: read-out: Stability.
Data set [2] is described as follows: Apparent permeability of the compound in phosphate buffer at pH 7.4 by PAMPA. In kind it is physicochemical.
Data set [3] has as its system HT-29. As to the kind of experiment: Growth inhibition of human HT-29 cells after 2 days by MTT assay. Particulars: HT-29, 48 h. The data set is classed as functional, cell-based.
Another data set concerns MCF7. As to the kind of experiment: Growth inhibition of human MCF7 cells after 2 days by MTT assay. The data set is classed as functional, cell-based. To be noted: MCF7, 48 h. In general terms: Tetrazolium dyes change colour on reduction, which living cells bring about.
Data set [4] deals with HT-29. As to the kind of experiment: Down regulation of c-Myc expression in human HT-29 cells assessed as c-Myc expression level at 1 uM after 48 hrs by RT-qPCR analysis relative to control. In kind it is functional. In a few lines:
(§1)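 HT-29 cells were incubated 48 h with compound, with DMSO as the vehicle control and resveratrol as the positive control. Total RNA was extracted, reverse-transcribed to cDNA, and hTERT or c-Myc quantified by RT-qPCR. Expression was normalized to β-actin and given as % of the DMSO control (100%). At least three measurements per case; mean ± SEM; one-sample t-test.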

In another data set the test system is Ramos. Kind of data set: Growth inhibition of human Ramos cells after 2 days by MTT assay. To be noted: 48 h. In kind it is functional, cell-based.
Data set [5] can be described thus: Growth inhibition of BAEC after 2 days by MTT assay. The data set is classed as cell-based. Particulars: Bos taurus, 48 h.
Data set [6] can be described thus: Selectivity index, ratio of IC50 for HEK293 cells to IC50 for human MCF7 cells. In kind it is functional.
The nature of data set [7]: Selectivity index, ratio of IC50 for HEK293 cells to IC50 for human Ramos cells. In kind it is functional.
Data set [8] relates to Human immunodeficiency virus 1. Kind of data set: Antiviral activity against HIV-1 NL4.3 infected in human TZM-b1 cells pretreated for 1 hr followed by viral infection measured after 2 days by CPRG assay. Particulars: Human immunodeficiency virus 1, NL4.3, TZM-b1. In kind it is functional, cell-based.
Data set [9] is described as follows: Cytotoxicity against human TZM-b1 cells by XTT assay. The data set is classed as cell-based. To be noted: read-out: LD50 (the source's name).
The nature of data set [10]: Selectivity index, ratio of IC50 for HEK293 cells to IC50 for human HT-29 cells. In kind it is functional.
The subject of data set [11] is HT-29. Kind of data set: Down regulation of hTERT expression in human HT-29 cells assessed as hTERT expression level at 1 uM after 48 hrs by RT-qPCR analysis relative to control. In kind it is functional. The procedure, abridged:
as §1

For a further data set, the system named is HEK293. As to the kind of experiment: Growth inhibition of HEK293 cells after 2 days by MTT assay. The data set is classed as cell-based. To be noted: Homo sapiens, HEK293, 48 h.
The nature of data set [12]: Selectivity index, ratio of IC50 for BAEC cells to IC50 for human MCF7 cells. The data set is classed as functional.
Data set [13] in a line: Selectivity index, ratio of IC50 for BAEC cells to IC50 for human Ramos cells. The data set is classed as functional.
Data set [14] in a line: Selectivity index, ratio of IC50 for BAEC cells to IC50 for human HT-29 cells. The data set is classed as functional.
Data set [15] is described as follows: Aqueous solubility of the compound in water at 1 mg after 24 to 36 hrs by LC-MS/MS analysis. The data set is classed as physicochemical.
In data set [16] the test system is HT-29. Kind of data set: Down regulation of hTERT expression in human HT-29 cells assessed as hTERT expression level at 5 uM after 48 hrs by RT-qPCR analysis relative to control. In kind it is functional. The procedure, abridged: as §1
On the technique in general: In qPCR the cycle at which signal appears reflects the starting amount.

Data set [17] has as its system HT-29. Kind of data set: Down regulation of c-Myc expression in human HT-29 cells assessed as c-Myc expression level at 5 uM after 48 hrs by RT-qPCR analysis relative to control. The data set is classed as functional. The procedure, abridged: as §1
Data set [18] concerns HT-29. Kind of data set: Down regulation of c-Myc expression in human HT-29 cells assessed as c-Myc expression level at 20 uM after 48 hrs by RT-qPCR analysis relative to control. In kind it is functional. In a few lines:
as §1

Data set [19] has as its system HT-29. Kind of data set: Down regulation of hTERT expression in human HT-29 cells assessed as hTERT expression level at 20 uM after 48 hrs by RT-qPCR analysis relative to control. The data set is classed as functional. The procedure, abridged: as §1

≈ marks a conversion by molar mass, not a printed value.

For the molecule `C[C@]12CC[C@H]3[C@@H](CCC4=CC(=O)CC[C@@]43C)[C@@H]1CC[C@@H]2O` [TESTOSTERONE], the remaining at 1 h, 50 µM in data set [1] worked out at 76.2%.
By Papp is commonly meant the rate of passage across a membrane or cell layer, normalised by area and donor concentration. Turning to `CC(C)NCC(O)COc1cccc2ccccc12` (stereo not drawn) [PROPRANOLOL], the Papp in data set [2] was 9.68 ×10⁻⁶ cm/s.
What is called IC50 is the concentration that gives 50% inhibition. With `O=C1/C(=C/c2ccc(-c3cc(C(F)(F)F)ccc3Cl)o2)SC(=S)N1Cc1ccc(F)cc1`, the IC50 in the data set on HT-29 [3] amounted to 4.6 µM; in the data set with MCF7, 1.2 µM; in the data set on Ramos, 4.1 µM; in data set [5], 2.2 µM; in data set [8] it was 17.3 µM; in the data set with HEK293, 2.4 µM. Moreover, the Activity is listed as 69% with HT-29 [4] and 37% in the data set with HT-29 [11]. Moreover, the “Ratio IC50” value worked out at 2 in data set [6]; 0.59 in data set [7]; 0.52 in data set [10]; 1.83 in data set [12]; 0.53 in [13]; 0.48 in [14]. In addition, the CC50 in data set [9] is more than 50 µM.
By solubility is commonly meant the concentration that dissolves in the medium under given conditions. Low values mean a poorly soluble substance, high ones a readily soluble substance. Turning to `O=C1N=C(Nc2ccc(F)c(Cl)c2)S/C1=C\c1ccc(-c2ccc(C(=O)O)c(O)c2)o1`, the 50% inhibitory concentration (IC50) in the data set with HT-29 [3] was 1.1 µM; in the data set with MCF7, 13 µM; with Ramos it was 3.1 µM; in [5], 25 µM; in [8] it was 1 µM; with HEK293, 12 µM. The values for the Activity in the data set on HT-29 [4] and in the data set on HT-29 [11] were 60% and 53%, respectively. Besides, in data set [2], the apparent permeability coefficient (Papp) was 1.58 ×10⁻⁶ cm/s. Besides, the “Ratio IC50” value amounted to 0.92 in [6]; 3.9 in [7]; 10.91 in data set [10]; 1.92 in data set [12]; 8 in [13]; 22.72 in data set [14]. Moreover, the solubility in [15] is 11.8 µM (≈ 5.41 µg/mL). Also, in [9], the CC50 is more than 50 µM. The remaining at 1 h, 50 µM in [1] turned out to be 99.1%.
In the case of `O=C1/C(=C/c2ccc(-c3cc(C(F)(F)F)ccc3Cl)o2)SC(=S)N1Cc1ccc(Cl)cc1`, the 50% inhibitory concentration (IC50) in the data set with HT-29 [3] was found to be 8.3 µM; in the data set on MCF7, 1.13 µM; with Ramos, 3.8 µM; in data set [5], 2.4 µM; in [8], 6.9 µM; with HEK293 it was 4.2 µM. In addition, the figures for the Activity in the data set with HT-29 [16] and with HT-29 [17] were 53% and 100%, respectively. Besides, the “Ratio IC50” value in [6] is 3.72; in data set [7] it was 1.1; in data set [10] it was 0.51; in data set [12], 2.12; in data set [13] it was 0.63; in [14], 0.29. Also, the CC50 in data set [9] was more than 50 µM.
Turning to `Oc1ccc(/C=C/c2cc(O)cc(O)c2)cc1` [RESVERATROL], the IC50 in the data set with HT-29 [3] was determined as 137 µM; in the data set with MCF7 it was 34 µM; in the data set on Ramos, 37 µM; in data set [5], 57 µM; with HEK293, 17 µM. The Activity in the data set on HT-29 [4] was 47%; in the data set on HT-29 [11], 28%.
`CCc1ccc(CCNC2=NC(=O)/C(=C/c3ccc(-c4ccc(C(=O)O)c(O)c4)o3)S2)cc1`: the Activity in the data set on HT-29 [18] was determined as 67%; in the data set with HT-29 [19], 56%. For the same molecule, the IC50 with HT-29 [3] is 26 µM; in the data set on MCF7, 4.5 µM; in the data set on Ramos, 37 µM; in data set [5], 20 µM; in [8], 1 µM; in the data set with HEK293, 3.4 µM. The “Ratio IC50” value is recorded as 0.76 in data set [6]; 0.09 in data set [7]; 0.13 in [10]; 4.44 in data set [12]; 0.54 in data set [13]; 0.77 in [14]. Further, the CC50 in [9] was more than 50 µM.
With `O=C1N=C(NCCc2ccc(Cl)c(Cl)c2)S/C1=C\c1ccc(-c2ccc(C(=O)O)c(O)c2)o1`, the IC50 with HT-29 [3] was more than 100 µM; in the data set on MCF7, more than 100 µM; in the data set with Ramos it was more than 100 µM; in [5], more than 100 µM; in data set [8] it was 1.8 µM; in the data set on HEK293, more than 100 µM. The CC50 in data set [9] is more than 50 µM.
Take `Cc1nnc(C(=O)NC(C)(C)c2nc(C(=O)NCc3ccc(F)cc3)c(O)c(=O)n2C)o1` [RALTEGRAVIR]: in [8], the half-inhibitory concentration (IC50) stood at 0.021 µM. Further, the CC50 in data set [9] was more than 50 µM.
Regarding `O=C(O)c1ccc(-c2ccc(/C=C3\SC(=S)N(CCc4ccc(Cl)c(Cl)c4)C3=O)o2)cc1O`, the 50% inhibitory concentration (IC50) was more than 100 µM with HT-29 [3]; more than 100 µM with MCF7; more than 100 µM in the data set with Ramos; 86 µM in [5]; 4.8 µM in data set [8]; 29 µM in the data set on HEK293. The “Ratio IC50” value in data set [6] is on record as less than 0.29; in [7], less than 0.29; in data set [10], less than 0.29; in data set [12] it was less than 0.86; in data set [13], less than 0.86; in [14], less than 0.86. For the same molecule, in [9], the CC50 was more than 50 µM.
Regarding `O=C1N=C(N2CCOCC2)S/C1=C\c1ccc(-c2ccc(C(=O)O)c(O)c2)o1`, the concentration for half-maximal inhibition (IC50) with HT-29 [3] is 2.3 µM; with MCF7 it was 21 µM; in the data set with Ramos, 3.14 µM; in [5], 76 µM; in [8], 13.4 µM; with HEK293 it was 53 µM. The Activity in the data set with HT-29 [4] amounted to 60%; in the data set with HT-29 [11], 51%. For the same molecule, the Papp in data set [2] was determined as 1.28 ×10⁻⁶ cm/s. The “Ratio IC50” value turned out to be 2.52 in data set [6]; 16.9 in data set [7]; 23.04 in data set [10]; 3.62 in [12]; 24.2 in data set [13]; 33.04 in data set [14]. The same molecule displayed a solubility in data set [15] of 9.7 µM (≈ 3.88 µg/mL). In data set [9], the CC50 is more than 50 µM. Besides, the remaining at 1 h, 50 µM in data set [1] came to 98.7%.
Consider `Cn1c(=O)c2c(ncn2C)n(C)c1=O` [CAFFEINE], for which, in data set [2], the apparent permeability coefficient (Papp) was less than 0.1 ×10⁻⁶ cm/s.
